Assay type in all cases: functional
Common to all, as to set-up: scale not given: the % may be the effect or the level left

Assay [1] concerns Rattus norvegicus. Briefly: Hypolipidemic activity in COBBS-CD rat assessed as reduction in serum sterol level at 0.1% administered with chow diet after 5 days relative to control. Put shortly: (§1)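 Male COBBS-CD rats, four per treated group and eight per control group. The compound was mixed into ground rat chow at 0.1, 0.03 or 0.01% w/w (about 100, 30 and 10 mg/kg). Control chow received only the mixing solvent (methanol-chloroform 1:3 v/v). Food and water were ad libitum for 5 days, then rats were decapitated and blood collected. Serum sterols were measured by an automated method and expressed relative to controls; ± values are SD.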

For assay [2], the system named is Rattus norvegicus. Briefly: Hypolipidemic activity in COBBS-CD rat assessed as reduction in serum sterol level at 0.03% administered with chow diet after 5 days relative to control. Put shortly:
as §1

The subject of assay [3] is Rattus norvegicus. Briefly: Hypolipidemic activity in COBBS-CD rat assessed as reduction in serum sterol level at 0.01% administered with chow diet after 5 days relative to control. The method in brief:
as §1

Assay [4] deals with Rattus norvegicus. Description: Hypolipidemic activity in COBBS-CD rat assessed as reduction in serum triglyceride level at 0.1% administered with chow diet after 5 days relative to control. Put shortly:
(§2)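 The compound was given in ground chow at 0.1, 0.03 or 0.01% w/w (about 100, 30 and 10 mg/kg) to male COBBS-CD rats (n=4; solvent-chow controls n=8) for 5 days ad libitum. Rats were killed by decapitation and blood collected. Serum triglycerides were assayed by an automated method and compared with controls; ± values are SD.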

The subject of assay [5] is Rattus norvegicus. Briefly: Hypolipidemic activity in COBBS-CD rat assessed as reduction in serum triglyceride level at 0.03% administered with chow diet after 5 days relative to control. The method in brief:
as §2

In assay [6] the test system is Rattus norvegicus. Description: Hypolipidemic activity in COBBS-CD rat assessed as reduction in serum triglyceride level at 0.01% administered with chow diet after 5 days relative to control. Put shortly:
as §2

Results on 28 compounds are retold here after ChEMBL document CHEMBL3244011, “(Aryloxy)[p-(aryloxy)phenyl]- and (aryloxy)[p-(arylthio)phenyl]acetic acids and esters as hypolipidemic agents” (1979).

Take `COC(=O)C(Oc1cccc(C(F)(F)F)c1)c1ccc(Oc2ccc(Cl)cc2)cc1` (stereo not drawn): the Activity in the assay with Rattus norvegicus [1] was 28%; in the assay with Rattus norvegicus [2], 16%; in the assay with Rattus norvegicus [3], -6%; in the assay with Rattus norvegicus [4], 61%; in the assay on Rattus norvegicus [5], 47%; in the assay on Rattus norvegicus [6] it was 18%.

Take `COC(=O)C(Oc1cccc(-c2ccccc2)c1)c1ccc(Oc2ccc(Cl)cc2)cc1` (stereo not drawn): the Activity in the assay on Rattus norvegicus [1] came to 28%; with Rattus norvegicus [2], 21%; with Rattus norvegicus [3], 8%; with Rattus norvegicus [4], 66%; in the assay with Rattus norvegicus [5] it was 45%; in the assay on Rattus norvegicus [6], 38%.

With `COC(=O)C(Oc1ccc(C2CCCCC2)cc1)c1ccc(Oc2ccc(Cl)cc2)cc1` (stereo not drawn), the Activity in the assay on Rattus norvegicus [1] was determined as 51%; in the assay with Rattus norvegicus [2], 21%; in the assay with Rattus norvegicus [3], 20%; in the assay with Rattus norvegicus [4], 66%; in the assay on Rattus norvegicus [5], 47%; with Rattus norvegicus [6], 37%.

As to `COC(=O)C(Oc1cc(Cl)c(Cl)c(Cl)c1)c1ccc(Oc2ccc(Cl)cc2)cc1` (stereo not drawn), the Activity with Rattus norvegicus [1] is on record as 30%; in the assay with Rattus norvegicus [2], -2%; in the assay with Rattus norvegicus [3] it was 3%; with Rattus norvegicus [4], 55%; in the assay with Rattus norvegicus [5], 46%; in the assay on Rattus norvegicus [6], 15%.

Turning to `COC(=O)C(Oc1cc(C)c(Cl)c(C)c1)c1ccc(Oc2ccc(Cl)cc2)cc1` (stereo not drawn), the Activity in the assay on Rattus norvegicus [1] worked out at 21%; in the assay with Rattus norvegicus [2], 22%; with Rattus norvegicus [3] it was 0%; in the assay on Rattus norvegicus [4] it was 66%; with Rattus norvegicus [5], 49%; with Rattus norvegicus [6] it was 33%.

Take `COC(=O)C(Oc1cccc(Cl)c1)c1ccc(Oc2ccc(Cl)cc2)cc1` (stereo not drawn): the Activity is on record as 19% in the assay on Rattus norvegicus [1]; 11% in the assay on Rattus norvegicus [2]; -3% in the assay with Rattus norvegicus [3]; 50% in the assay on Rattus norvegicus [4]; 22% in the assay on Rattus norvegicus [5]; 13% in the assay on Rattus norvegicus [6].

In the case of `COC(=O)C(Oc1ccc(Cl)c(Cl)c1)c1ccc(Oc2ccc(Cl)cc2)cc1` (stereo not drawn), the Activity came out at 24% with Rattus norvegicus [1]; 26% in the assay with Rattus norvegicus [2]; 5% with Rattus norvegicus [3]; 67% in the assay with Rattus norvegicus [4]; 60% in the assay on Rattus norvegicus [5]; 14% with Rattus norvegicus [6].

For `COC(=O)C(Oc1cc(Cl)cc(Cl)c1)c1ccc(Oc2ccc(Cl)cc2)cc1` (stereo not drawn), the Activity is reported as 26% in the assay with Rattus norvegicus [1]; 10% in the assay on Rattus norvegicus [2]; -11% in the assay with Rattus norvegicus [3]; 47% in the assay with Rattus norvegicus [4]; 6% in the assay on Rattus norvegicus [5]; -44% with Rattus norvegicus [6].

Take `COC(=O)C(Oc1ccc(C)c(C)c1)c1ccc(Oc2ccc(Cl)cc2)cc1` (stereo not drawn): the Activity in the assay on Rattus norvegicus [1] is listed as 46%; in the assay on Rattus norvegicus [2], 28%; in the assay with Rattus norvegicus [3], 18%; in the assay on Rattus norvegicus [4], 63%; with Rattus norvegicus [5], 45%; with Rattus norvegicus [6] it was 23%.

Regarding `COC(=O)C(Oc1cccc2c1CCC2)c1ccc(Oc2ccc(Cl)cc2)cc1` (stereo not drawn), the Activity in the assay on Rattus norvegicus [1] is 19%; in the assay with Rattus norvegicus [2] it was 10%; in the assay on Rattus norvegicus [3] it was 7%; with Rattus norvegicus [4] it was 17%; with Rattus norvegicus [5], -8%; with Rattus norvegicus [6], -39%.

Turning to `COC(=O)C(Oc1ccc(Cl)c(C)c1)c1ccc(Oc2ccc(Cl)cc2)cc1` (stereo not drawn), the Activity in the assay on Rattus norvegicus [1] is 39%; in the assay with Rattus norvegicus [2], 34%; in the assay with Rattus norvegicus [3], 34%; with Rattus norvegicus [4], 54%; in the assay on Rattus norvegicus [5], 39%; in the assay with Rattus norvegicus [6] it was 28%.

As to `COC(=O)C(Oc1ccc(NC(C)=O)cc1)c1ccc(Oc2ccc(Cl)cc2)cc1` (stereo not drawn), the Activity in the assay with Rattus norvegicus [1] is -3%; in the assay on Rattus norvegicus [2], -11%; in the assay with Rattus norvegicus [3] it was -4%; in the assay on Rattus norvegicus [4] it was 13%; in the assay on Rattus norvegicus [5], -20%; in the assay with Rattus norvegicus [6], -9%.

As to `COC(=O)C(Oc1ccc(C(F)(F)F)cc1)c1ccc(Oc2ccc(Cl)cc2)cc1` (stereo not drawn), the Activity came to 20% in the assay on Rattus norvegicus [1]; 28% in the assay on Rattus norvegicus [2]; 24% in the assay with Rattus norvegicus [3]; 53% in the assay on Rattus norvegicus [4]; 51% in the assay with Rattus norvegicus [5]; 60% in the assay on Rattus norvegicus [6].

`CCOC(=O)C(Oc1ccc(Cl)cc1)c1ccc(Oc2ccc(Cl)cc2)cc1` (stereo not drawn): the Activity came out at 25% with Rattus norvegicus [1]; 25% in the assay on Rattus norvegicus [2]; 18% in the assay on Rattus norvegicus [3]; 60% in the assay on Rattus norvegicus [4]; 51% in the assay on Rattus norvegicus [5]; 40% in the assay on Rattus norvegicus [6].

On to `COC(=O)C(Oc1ccc(Cl)cc1)c1ccc(Oc2ccc(C#N)cc2)cc1` (stereo not drawn), for which the Activity came to 16% in the assay on Rattus norvegicus [1]; 19% with Rattus norvegicus [2]; 20% with Rattus norvegicus [3]; 71% in the assay with Rattus norvegicus [4]; 60% in the assay with Rattus norvegicus [5]; 50% with Rattus norvegicus [6].

For the compound `COC(=O)C(Oc1cccc(C(F)(F)F)c1)c1ccc(Oc2ccc(C#N)cc2)cc1` (stereo not drawn), the Activity in the assay on Rattus norvegicus [1] is listed as 32%; in the assay with Rattus norvegicus [2] it was 24%; in the assay on Rattus norvegicus [3] it was 12%; with Rattus norvegicus [4], 50%; with Rattus norvegicus [5], 34%; in the assay on Rattus norvegicus [6], -37%.

As to `COC(=O)C(Oc1ccc(C(C)(C)C)cc1)c1ccc(Oc2ccc(C#N)cc2)cc1` (stereo not drawn), the Activity is on record as 13% in the assay with Rattus norvegicus [1]; 13% with Rattus norvegicus [2]; 16% with Rattus norvegicus [3]; 59% in the assay with Rattus norvegicus [4]; 63% with Rattus norvegicus [5]; 69% with Rattus norvegicus [6].

As to `COC(=O)C(Oc1ccc(Cl)cc1)c1ccc(Oc2ccc(S(C)(=O)=O)cc2)cc1` (stereo not drawn), the Activity in the assay on Rattus norvegicus [1] is recorded as 15%; in the assay with Rattus norvegicus [2] it was -1%; in the assay on Rattus norvegicus [3], 8%; in the assay with Rattus norvegicus [4], 22%; in the assay with Rattus norvegicus [5] it was -11%; in the assay on Rattus norvegicus [6] it was 11%.

`COC(=O)C(Oc1ccc(F)cc1)c1ccc(Oc2ccc(S(C)(=O)=O)cc2)cc1` (stereo not drawn): the Activity in the assay on Rattus norvegicus [1] is given as 10%; in the assay with Rattus norvegicus [2] it was -1%; in the assay on Rattus norvegicus [3], -3%; in the assay with Rattus norvegicus [4] it was 3%; in the assay on Rattus norvegicus [5], -8%; in the assay on Rattus norvegicus [6] it was 16%.

For `COC(=O)C(Oc1ccc(C(C)(C)C)cc1)c1ccc(Oc2ccc([N+](=O)[O-])cc2)cc1` (stereo not drawn), the Activity with Rattus norvegicus [1] is 10%; in the assay on Rattus norvegicus [2] it was -4%; in the assay on Rattus norvegicus [3] it was -3%; in the assay on Rattus norvegicus [4] it was 51%; in the assay with Rattus norvegicus [5] it was 40%; with Rattus norvegicus [6] it was 34%.

Take `COC(=O)C(Oc1ccc(Cl)cc1)c1ccc(Oc2ccccc2)cc1` (stereo not drawn): the Activity in the assay on Rattus norvegicus [1] was determined as 13%; with Rattus norvegicus [2], 3%; in the assay on Rattus norvegicus [3], 19%; in the assay with Rattus norvegicus [4], 58%; in the assay on Rattus norvegicus [5], 56%; in the assay on Rattus norvegicus [6] it was 62%.

On to `COC(=O)C(Oc1ccccc1)c1ccc(Oc2ccccc2)cc1` (stereo not drawn), for which the Activity in the assay on Rattus norvegicus [1] came to 21%; in the assay on Rattus norvegicus [2], 19%; in the assay on Rattus norvegicus [3], 10%; in the assay with Rattus norvegicus [4] it was 58%; in the assay with Rattus norvegicus [5], 49%; in the assay on Rattus norvegicus [6], 46%.

As for `COC(=O)C(Oc1ccc(Cl)cc1)c1ccc(Oc2cccc(C(F)(F)F)c2)cc1` (stereo not drawn), the Activity in the assay on Rattus norvegicus [1] worked out at 32%; in the assay on Rattus norvegicus [2], 31%; in the assay with Rattus norvegicus [3], 8%; with Rattus norvegicus [4], 50%; with Rattus norvegicus [5], 47%; in the assay with Rattus norvegicus [6] it was 35%.

With `COC(=O)C(Oc1ccc(C2CCCCC2)cc1)c1ccc(Oc2cccc(C(F)(F)F)c2)cc1` (stereo not drawn), the Activity in the assay with Rattus norvegicus [1] was 20%; with Rattus norvegicus [2], 18%; in the assay on Rattus norvegicus [3] it was 8%; with Rattus norvegicus [4], 59%; in the assay on Rattus norvegicus [5], 34%; with Rattus norvegicus [6], 40%.

For `COC(=O)C(Oc1ccc(Cl)cc1)c1ccc(Oc2ccc(C(C)(C)C)cc2)cc1` (stereo not drawn), the Activity was determined as 7% in the assay with Rattus norvegicus [1]; 11% in the assay with Rattus norvegicus [2]; 17% in the assay with Rattus norvegicus [3]; 46% in the assay on Rattus norvegicus [4]; 30% with Rattus norvegicus [5]; 25% in the assay with Rattus norvegicus [6].

On to `COC(=O)C(Oc1cccc(C(C)(C)C)c1)c1ccc(Oc2ccc(C(C)(C)C)cc2)cc1` (stereo not drawn), for which the Activity in the assay with Rattus norvegicus [1] was 4%; in the assay on Rattus norvegicus [2], 6%; in the assay with Rattus norvegicus [3] it was -5%; in the assay on Rattus norvegicus [4], 33%; in the assay with Rattus norvegicus [5], 13%; in the assay on Rattus norvegicus [6], 21%.

Take `COC(=O)C(Oc1ccc(C2CCCCC2)cc1)c1ccc(Sc2ccc(Cl)cc2)cc1` (stereo not drawn): the Activity in the assay on Rattus norvegicus [1] was determined as 19%; in the assay on Rattus norvegicus [2], 15%; in the assay on Rattus norvegicus [3] it was 14%; in the assay with Rattus norvegicus [4] it was 45%; in the assay on Rattus norvegicus [5] it was 44%; in the assay on Rattus norvegicus [6] it was 33%.

Take `O=C(OCC(O)CO)C(Oc1ccc(Cl)cc1)c1ccc(Oc2ccc(Cl)cc2)cc1` (stereo not drawn): the Activity with Rattus norvegicus [1] stood at 39%; in the assay on Rattus norvegicus [2] it was 27%; in the assay on Rattus norvegicus [3], 13%; with Rattus norvegicus [4], 63%; in the assay on Rattus norvegicus [5], 53%; in the assay on Rattus norvegicus [6], 24%.
